ChEMBL document CHEMBL3102784, “Salicylanilide diethyl phosphates: synthesis, antimicrobial activity and cytotoxicity” (Bioorg Med Chem, 2014)
In brackets after ≈: the same amount, converted by molar mass. Activity calls are given as the source filed them. The rule behind the calls is not given here.

How the values were obtained:
Mycobacterium avium [1] = test: Antimycobacterial activity against isoniazid, rifampicin, ethambutol and ofloxacin-resistant Mycobacterium avium My 330/88 after 21 days; assay type: functional; conditions: My 330/88, 504 h
Outline: (§1)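 Micromethod MIC in Šula's semisynthetic medium at 37 °C. Compounds added in DMSO at 1000 down to 0.032 µmol/L. Isoniazid standard in sterile water at 0.5–250 µmol/L. Inocula: H37Rv 10^3, M. avium 10^5, M. kansasii 10^4. Read at 14 and 21 d, plus 7 d for M. kansasii.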

Mycobacterium avium [2] = test: Antimycobacterial activity against isoniazid, rifampicin, ethambutol and ofloxacin-resistant Mycobacterium avium My 330/88 after 14 days; assay type: functional; conditions: My 330/88, 336 h; outline: as §1
[3] = system: Mycobacterium tuberculosis; test: Antimycobacterial activity against Mycobacterium tuberculosis H37Rv My 331/88 after 21 days; assay type: functional; conditions: H37Rv My 331/88, 504 h; outline: as §1
[4] = system: Mycobacterium tuberculosis; test: Antimycobacterial activity against Mycobacterium tuberculosis H37Rv My 331/88 after 14 days; assay type: functional; conditions: H37Rv My 331/88, 336 h; outline: as §1
[5] = system: Trichophyton mentagrophytes; test: Antifungal activity against Trichophyton mentagrophytes 445 after 120 hrs by broth microdilution method; assay type: functional; conditions: Trichophyton mentagrophytes, 445, 120 h
Outline: (§2)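 Filamentous dermatophyte tested by broth microdilution in RPMI 1640 with glutamine, fluconazole as reference. Value expressed as IC50 relative to growth control. Read at 72 and 120 h.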

[6] = system: Trichophyton mentagrophytes; test: Antifungal activity against Trichophyton mentagrophytes 445 after 72 hrs by broth microdilution method; assay type: functional; conditions: Trichophyton mentagrophytes, 445, 72 h; outline: as §2
Lichtheimia corymbifera [7] = test: Antifungal activity against Absidia corymbifera 272 after 48 hrs by broth microdilution method; assay type: functional; conditions: Lichtheimia corymbifera, 272, 48 h
Outline: (§3)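 Broth microdilution in RPMI 1640 with glutamine, fluconazole as reference. For yeasts, MIC is ≥80% growth reduction (IC80) versus control. For filamentous fungi, the value is expressed as IC50. Readings at 24 and 48 h.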

Lichtheimia corymbifera [8] = test: Antifungal activity against Absidia corymbifera 272 after 24 hrs by broth microdilution method; assay type: functional; conditions: Lichtheimia corymbifera, 272, 24 h; outline: as §3
Aspergillus fumigatus [9] = test: Antifungal activity against Aspergillus fumigatus 231 after 48 hrs by broth microdilution method; assay type: functional; conditions: Aspergillus fumigatus, 231, 48 h; outline: as §3
Aspergillus fumigatus [10] = test: Antifungal activity against Aspergillus fumigatus 231 after 24 hrs by broth microdilution method; assay type: functional; conditions: Aspergillus fumigatus, 231, 24 h; outline: as §3
Trichosporon asahii [11] = test: Antifungal activity against Trichosporon asahii 1188 after 48 hrs by broth microdilution method; assay type: functional; conditions: Trichosporon asahii, 1188, 48 h; outline: as §3
Trichosporon asahii [12] = test: Antifungal activity against Trichosporon asahii 1188 after 24 hrs by broth microdilution method; assay type: functional; conditions: Trichosporon asahii, 1188, 24 h; outline: as §3
Pichia kudriavzevii [13] = test: Antifungal activity against Candida krusei E28 after 48 hrs by broth microdilution method; assay type: functional; conditions: E28, 48 h; outline: as §3
Pichia kudriavzevii [14] = test: Antifungal activity against Candida krusei E28 after 24 hrs by broth microdilution method; assay type: functional; conditions: E28, 24 h; outline: as §3
Candida albicans [15] = test: Antifungal activity against Candida albicans ATCC 44859 after 48 hrs by broth microdilution method; assay type: functional; conditions: ATCC 44859, 48 h; outline: as §3
Candida albicans [16] = test: Antifungal activity against Candida albicans ATCC 44859 after 24 hrs by broth microdilution method; assay type: functional; conditions: ATCC 44859, 24 h; outline: as §3
Nakaseomyces glabratus = test: Antifungal activity against Candida glabrata 20/I at 500 micromol/L after 24 to 48 hrs by broth microdilution method; assay type: functional, organism-based; outline: as §3
Candida tropicalis = test: Antifungal activity against Candida tropicalis 156 at 500 micromol/L after 24 to 48 hrs by broth microdilution method; assay type: functional, organism-based; outline: as §3
Pseudomonas aeruginosa = test: Antibacterial activity against Pseudomonas aeruginosa CCM 1961 at 500 micromol/L after 24 to 48 hrs by broth microdilution method; assay type: functional, organism-based
Outline: (§4)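 Broth microdilution in Mueller–Hinton broth, compounds dissolved in DMSO, tested over a dilution series from 500 downward. MIC taken as ≥95% growth reduction (IC95) versus drug-free control. Benzylpenicillin comparator. Readings at 24 and 48 h.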

Klebsiella pneumoniae [17] = test: Antibacterial activity against ESBL-positive Klebsiella pneumoniae J 14368/08 at 500 micromol/L after 24 to 48 hrs by broth microdilution method; assay type: functional, organism-based; outline: as §4
Klebsiella pneumoniae [18] = test: Antibacterial activity against Klebsiella pneumoniae D 11750/08 at 500 micromol/L after 24 to 48 hrs by broth microdilution method; assay type: functional, organism-based; outline: as §4
Escherichia coli = test: Antibacterial activity against Escherichia coli CCM 4517 at 500 micromol/L after 24 to 48 hrs by broth microdilution method; assay type: functional, organism-based; outline: as §4
Enterococcus sp. = test: Antibacterial activity against Enterococcus sp. J 14365/08 at 500 micromol/L after 24 to 48 hrs by broth microdilution method; assay type: functional, organism-based; outline: as §4
[19] = system: Staphylococcus epidermidis; test: Antibacterial activity against Staphylococcus epidermidis H 6966/08 after 48 hrs by broth microdilution method; assay type: functional; conditions: H 6966/08, 48 h; outline: as §4
[20] = system: Staphylococcus epidermidis; test: Antibacterial activity against Staphylococcus epidermidis H 6966/08 after 24 hrs by broth microdilution method; assay type: functional; conditions: H 6966/08, 24 h; outline: as §4
Staphylococcus aureus [21] = test: Antibacterial activity against methicillin-resistant Staphylococcus aureus H 5996/08 after 48 hrs by broth microdilution method; assay type: functional; conditions: H 5996/08, 48 h; outline: as §4
Staphylococcus aureus [22] = test: Antibacterial activity against methicillin-resistant Staphylococcus aureus H 5996/08 after 24 hrs by broth microdilution method; assay type: functional; conditions: H 5996/08, 24 h; outline: as §4
Staphylococcus aureus [23] = test: Antibacterial activity against Staphylococcus aureus CCM 4516/08 after 48 hrs by broth microdilution method; assay type: functional; conditions: CCM 4516/08, 48 h; outline: as §4
Staphylococcus aureus [24] = test: Antibacterial activity against Staphylococcus aureus CCM 4516/08 after 24 hrs by broth microdilution method; assay type: functional; conditions: CCM 4516/08, 24 h; outline: as §4
Mycobacterium kansasii [25] = test: Antimycobacterial activity against Mycobacterium kansasii 6509/96 after 21 days; assay type: functional; conditions: 6509/96, 504 h; outline: as §1
Mycobacterium kansasii [26] = test: Antimycobacterial activity against Mycobacterium kansasii 6509/96 after 14 days; assay type: functional; conditions: 6509/96, 336 h; outline: as §1
Mycobacterium kansasii [27] = test: Antimycobacterial activity against Mycobacterium kansasii 6509/96 after 7 days; assay type: functional; conditions: 6509/96, 168 h; outline: as §1
Mycobacterium kansasii [28] = test: Antimycobacterial activity against Mycobacterium kansasii My 235/80 after 21 days; assay type: functional; conditions: My 235/80, 504 h; outline: as §1
Mycobacterium kansasii [29] = test: Antimycobacterial activity against Mycobacterium kansasii My 235/80 after 14 days; assay type: functional; conditions: My 235/80, 336 h; outline: as §1
HepG2 = test: Cytotoxicity against human HepG2 cells after 24 hrs by CellTiter assay; assay type: cell-based; conditions: HepG2, 24 h
Outline: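 HepG2 cells (passage 27–33) in MEM with 10% FBS, L-glutamine and NEAA, seeded at 1×10^4 per well. Treated next day with compounds at 0.1–100 µM (or 0.1–25 µmol/L), triplicates, <1% DMSO, for 24 h at 37 °C, 5% CO2. MTS reagent added for 2 h, absorbance read at 490 nm. IC50 taken against untreated (100%) and 10% DMSO (0%) controls.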

Mycobacterium kansasii [30] = test: Antimycobacterial activity against Mycobacterium kansasii My 235/80 after 7 days; assay type: functional; conditions: My 235/80, 168 h; outline: as §1

Compound | MIC (Mycobacterium avium [1]) | MIC (Mycobacterium avium [2]) | MIC [3] | MIC [4] | MIC50 [5] | MIC50 [6] | MIC50 (Lichtheimia corymbifera [7]) | MIC50 (Lichtheimia corymbifera [8]) | MIC50 (Aspergillus fumigatus [9]) | MIC50 (Aspergillus fumigatus [10]) | MIC80 (Trichosporon asahii [11]) | MIC80 (Trichosporon asahii [12]) | MIC80 (Pichia kudriavzevii [13]) | MIC80 (Pichia kudriavzevii [14]) | MIC80 (Candida albicans [15]) | MIC80 (Candida albicans [16]) | Activity (Nakaseomyces glabratus) | Activity (Candida tropicalis) | Activity (Pseudomonas aeruginosa) | Activity (Klebsiella pneumoniae [17]) | also measured
CCOP(=O)(OCC)Oc1ccc(Br)cc1C(=O)Nc1cccc(Cl)c1 | 16 µM (≈ 7.4 µg/mL) | 16 µM (≈ 7.4 µg/mL) | 4 µM (≈ 1.85 µg/mL) | 4 µM (≈ 1.85 µg/mL) | 15.6 µM (≈ 7.23 µg/mL) | 7.81 µM (≈ 3.61 µg/mL) | > 500 µM | > 500 µM | > 500 µM | > 500 µM | 62.5 µM (≈ 28.9 µg/mL) | 15.6 µM (≈ 7.23 µg/mL) | 125 µM (≈ 57.8 µg/mL) | 31.2 µM (≈ 14.5 µg/mL) | > 500 µM | > 500 µM | inactive | inactive | inactive | inactive | Activity (Klebsiella pneumoniae [18]): inactive; Activity (Escherichia coli): inactive; Activity (Enterococcus sp.): inactive; MIC95 [19]: 250 µM (≈ 116 µg/mL); MIC95 [20]: 125 µM (≈ 57.8 µg/mL); MIC95 (Staphylococcus aureus [21]): 250 µM (≈ 116 µg/mL); MIC95 (Staphylococcus aureus [22]): 125 µM (≈ 57.8 µg/mL); MIC95 (Staphylococcus aureus [23]): 250 µM (≈ 116 µg/mL); MIC95 (Staphylococcus aureus [24]): 125 µM (≈ 57.8 µg/mL); MIC (Mycobacterium kansasii [25]): 8 µM (≈ 3.7 µg/mL); MIC (Mycobacterium kansasii [26]): 8 µM (≈ 3.7 µg/mL); MIC (Mycobacterium kansasii [27]): 4 µM (≈ 1.85 µg/mL); MIC (Mycobacterium kansasii [28]): 8 µM (≈ 3.7 µg/mL); MIC (Mycobacterium kansasii [29]): 8 µM (≈ 3.7 µg/mL); IC50 (HepG2): 6.52 µM; MIC (Mycobacterium kansasii [30]): 4 µM (≈ 1.85 µg/mL)
CCOP(=O)(OCC)Oc1cc(Cl)ccc1C(=O)Nc1cccc(Cl)c1 | 16 µM (≈ 6.69 µg/mL) | 16 µM (≈ 6.69 µg/mL) | 8 µM (≈ 3.35 µg/mL) | 4 µM (≈ 1.67 µg/mL) | > 500 µM | > 500 µM | > 500 µM | > 500 µM | > 500 µM | > 500 µM | > 500 µM | > 500 µM | > 500 µM | > 500 µM | > 500 µM | > 500 µM | inactive | inactive | inactive | inactive | Activity (Klebsiella pneumoniae [18]): inactive; Activity (Escherichia coli): inactive; Activity (Enterococcus sp.): inactive; MIC95 [19]: 500 µM (≈ 209 µg/mL); MIC95 [20]: 250 µM (≈ 105 µg/mL); MIC95 (Staphylococcus aureus [21]): 500 µM (≈ 209 µg/mL); MIC95 (Staphylococcus aureus [22]): 500 µM (≈ 209 µg/mL); MIC95 (Staphylococcus aureus [23]): 500 µM (≈ 209 µg/mL); MIC95 (Staphylococcus aureus [24]): 500 µM (≈ 209 µg/mL); MIC (Mycobacterium kansasii [25]): 8 µM (≈ 3.35 µg/mL); MIC (Mycobacterium kansasii [26]): 8 µM (≈ 3.35 µg/mL); MIC (Mycobacterium kansasii [27]): 8 µM (≈ 3.35 µg/mL); MIC (Mycobacterium kansasii [28]): 8 µM (≈ 3.35 µg/mL); MIC (Mycobacterium kansasii [29]): 8 µM (≈ 3.35 µg/mL); IC50 (HepG2): 9.57 µM; MIC (Mycobacterium kansasii [30]): 4 µM (≈ 1.67 µg/mL)
